# Test results published in ChEMBL document CHEMBL4043283, “Discovery and Preclinical Development of IIIM-290, an Orally Active Potent Cyclin-Dependent Kinase Inhibitor” (J Med Chem, 2018).
# The source made the active and inactive calls. No cut-off for these calls is given here.
# What was measured:
# [1] = Efflux ratio of apparent permeability across basolateral to apical side over apical to basolateral side in human Caco2 cells after 90 mins by LC-MS/MS analysis; type: ADME, cell-based; conditions: Caco-2
# How it was run: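 Caco-2 monolayers cultured for 21 days. Test compound applied in HBSS buffer with 10 mM HEPES. Samples drawn from both the apical and basolateral chambers.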
# [2] = target: Cyclin-dependent kinase 5/CDK5 activator 1 (Homo sapiens, UniProt Q00535); experiment: Inhibition of CDK5/cyclin p35 (unknown origin) after 30 mins in presence of [33P]-gamma-ATP by filter binding assay; type: protein-complex assay
# Chain of Cyclin-dependent kinase 5/CDK5 activator 1 (Q00535 whole entry): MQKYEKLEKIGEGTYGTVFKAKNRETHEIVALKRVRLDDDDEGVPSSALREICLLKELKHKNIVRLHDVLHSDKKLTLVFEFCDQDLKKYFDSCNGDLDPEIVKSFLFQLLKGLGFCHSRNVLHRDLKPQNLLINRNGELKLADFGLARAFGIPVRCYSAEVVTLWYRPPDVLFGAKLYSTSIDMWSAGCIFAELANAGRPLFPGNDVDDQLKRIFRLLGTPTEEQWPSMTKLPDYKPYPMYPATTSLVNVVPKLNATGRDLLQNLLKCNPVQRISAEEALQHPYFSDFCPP
# Chain of Cyclin-dependent kinase 5/CDK5 activator 1 (Q15078 whole entry, further chain): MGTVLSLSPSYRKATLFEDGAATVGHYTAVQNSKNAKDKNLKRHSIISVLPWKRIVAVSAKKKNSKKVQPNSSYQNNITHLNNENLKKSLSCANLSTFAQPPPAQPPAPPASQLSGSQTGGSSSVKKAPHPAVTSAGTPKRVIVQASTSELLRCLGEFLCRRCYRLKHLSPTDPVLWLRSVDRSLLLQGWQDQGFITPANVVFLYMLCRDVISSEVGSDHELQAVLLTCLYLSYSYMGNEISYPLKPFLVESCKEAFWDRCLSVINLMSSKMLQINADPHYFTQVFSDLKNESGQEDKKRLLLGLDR
# [3] = target: Cytochrome P450 2D6 (Homo sapiens, UniProt P10635); experiment: Time-dependent inhibition of human CYP2D6 at 2 uM using fluorogenic substrate by fluorometric method; type: ADME
# Chain of Cytochrome P450 2D6 (P10635 whole entry): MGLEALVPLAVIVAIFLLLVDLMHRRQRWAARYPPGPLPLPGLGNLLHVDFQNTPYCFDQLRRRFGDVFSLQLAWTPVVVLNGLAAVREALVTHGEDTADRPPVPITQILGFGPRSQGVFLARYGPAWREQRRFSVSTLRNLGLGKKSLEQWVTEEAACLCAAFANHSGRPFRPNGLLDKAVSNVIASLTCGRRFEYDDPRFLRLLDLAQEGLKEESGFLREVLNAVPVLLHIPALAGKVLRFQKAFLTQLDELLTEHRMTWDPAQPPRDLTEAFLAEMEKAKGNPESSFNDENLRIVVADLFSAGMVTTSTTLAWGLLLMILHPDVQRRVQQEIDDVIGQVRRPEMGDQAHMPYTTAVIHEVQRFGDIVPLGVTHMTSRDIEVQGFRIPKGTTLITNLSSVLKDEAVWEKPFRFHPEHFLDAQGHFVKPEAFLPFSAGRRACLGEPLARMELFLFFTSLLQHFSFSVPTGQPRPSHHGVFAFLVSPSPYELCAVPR
# [4] = Cmax in BALB/c mouse at 30 mg/kg, po by LC-MS/MS analysis; type: ADME, organism-based; design: dose 30 mg/kg, route oral; conditions: in vivo
# [5] = Thermodynamic equilibrium solubility of compound in water after 5 hrs by shake flask method; type: physicochemical; conditions: read-out: Therm_solubility
# [6] = test system: Liver; experiment: Intrinsic clearance in dog liver S9 fraction assessed per mg of protein preincubated for 5 mins followed by NADPH addition measured after 30 mins by LC-MS/MS analysis; type: ADME, tissue-based, Canis lupus familiaris; conditions: s9, 0.5 h
# How it was run: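 Intrinsic clearance obtained from substrate disappearance over time, reported per mg protein (microsomes, S9) or per 10^6 cells (hepatocytes).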
# [7] = Growth inhibition of human NCI-H322 cells after 48 hrs by MTT assay; type: functional; conditions: NCI-H322, 48 h
# How it was run: (§1)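 Cancer cell lines sourced from the National Cancer Institute (USA). Cells kept in appropriate growth medium at 37 °C, 95% humidity, 5% CO2. Antiproliferation read by tetrazolium (MTT) assay. GI50 values were determined only for compounds selected after an initial single-concentration screen.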
# [8] = test system: Mus musculus; experiment: Toxicity in CD1 nude mouse xenografted with human MIAPaCa2 cells assessed as change in body weight at 25 to 50 mg/kg, po qd administered on day 10 to 25 post tumor inoculation; type: organism-based; conditions: in vivo
# [9] = Pancreas to plasma partition coefficient, Kp of the compound in Sprague-Dawley rat at 30 mg/kg, po measured at 0.5 hrs; type: ADME, organism-based; conditions: pancreas and plasma
# [10] = target: CDK4/Cyclin D3 (Homo sapiens) (UniProt P11802+P30281); experiment: Inhibition of full length wild type human CDK4/cyclin D3 expressed in mammalian expression system at 0.5 uM by KINOMEscan method relative to control
# How it was run: (§2)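 Competition binding screen (KINOMEscan) at 0.5 μM; primary binding read out as % of control, lower values indicating stronger interaction.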
# [11] = Growth inhibition of HGF after 48 hrs by MTT assay; type: cell-based; conditions: human, HGF cells
# [12] = test system: Salmonella typhimurium; experiment: Mutagenicity in Salmonella typhimurium TA1537 at 50 ug/plate in absence of liver S9 fraction by Ames test; type: toxicity; conditions: salmonella enterica subsp. enterica serovar typhimurium
# [13] = Ratio of Cmax in BALB/c mouse at 30 mg/kg, po to GI50 for human MIAPaCa2 cells
# [14] = test system: Caco-2; experiment: Growth inhibition of human Caco2 cells after 48 hrs by MTT assay; type: functional; conditions: Caco-2, 48 h; how it was run: as §1
# [15] = test system: MIA PaCa-2; experiment: Induction of apoptosis in human MIAPaCa2 cells assessed as intracellular vesicle formation after 24 hrs by scanning electron microscopy; type: functional, cell-based
# How it was run: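 Cells exposed to different compound concentrations for 24 h on coverslips, fixed in 2.5% glutaraldehyde in 0.1 M phosphate buffer pH 7.2 (4 °C, 24 h), postfixed in 1% OsO4 4 h, ethanol-dehydrated, critical-point dried with HMDS, gold-coated, imaged at 20 kV.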
# [16] = Protein binding in dog plasma at 3 uM after 5 hrs by equilibrium dialysis method; type: ADME, cell-free, Canis lupus familiaris; conditions: read-out: PPB (converted)
# [17] = test system: HCT-116; experiment: Antitumor activity against human HCT116 cells xenografted in CD1 nude mouse assessed as tumor growth inhibition at 50 mg/kg, po qd administered on day 10 to 25 post tumor inoculation relative to control; type: functional; conditions: HCT-116, po, 240 h, read-out: TGI
# [18] = test system: Salmonella typhimurium; experiment: Mutagenicity in Salmonella typhimurium TA102 at 50 ug/plate in presence of liver S9 fraction by Ames test; type: toxicity; conditions: salmonella enterica subsp. enterica serovar typhimurium
# [19] = Chemical stability of compound in phosphate buffered saline at pH 7.4 assessed as parent compound remaining at 120 ug/ml after 24 hrs by HPLC method; type: physicochemical; conditions: read-out: Stability
# [20] = Protein binding in rat plasma at 3 uM after 5 hrs by equilibrium dialysis method; type: ADME, cell-free; conditions: read-out: PPB (converted)
# [21] = target: Tyrosine-protein kinase Blk (Homo sapiens) (UniProt P51451); experiment: Inhibition of partial length wild type human BLK expressed in bacterial expression system at 0.5 uM by KINOMEscan method relative to control; how it was run: as §2
# Chain of Tyrosine-protein kinase Blk (Homo sapiens) (P51451 2-505 limits assumed): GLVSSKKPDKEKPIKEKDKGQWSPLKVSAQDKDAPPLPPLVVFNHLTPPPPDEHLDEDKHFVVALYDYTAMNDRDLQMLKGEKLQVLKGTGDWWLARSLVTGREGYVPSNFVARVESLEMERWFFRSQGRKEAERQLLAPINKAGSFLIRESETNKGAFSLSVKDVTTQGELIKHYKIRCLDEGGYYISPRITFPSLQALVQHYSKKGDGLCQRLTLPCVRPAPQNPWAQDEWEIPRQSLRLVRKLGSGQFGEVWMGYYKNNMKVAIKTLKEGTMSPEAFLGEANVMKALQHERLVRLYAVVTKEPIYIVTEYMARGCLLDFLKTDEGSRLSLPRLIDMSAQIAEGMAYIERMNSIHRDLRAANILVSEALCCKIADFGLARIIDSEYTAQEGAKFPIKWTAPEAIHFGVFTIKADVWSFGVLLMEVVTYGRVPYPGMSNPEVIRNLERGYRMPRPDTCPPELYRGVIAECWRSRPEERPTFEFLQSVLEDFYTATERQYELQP
# [22] = test system: Tyrosine-protein kinase ABL1 (Homo sapiens), P00519 [H396P]; experiment: Inhibition of partial length human ABL1 H396P mutant expressed in mammalian expression system at 0.5 uM by KINOMEscan method relative to control; how it was run: as §2
# [23] = Half life in rat hepatocytes at 3 uM after 180 mins by LC-MS/MS analysis; type: ADME, cell-based, Hepatocyte
# [24] = Intrinsic clearance in mouse liver microsomes assessed per mg of protein at 100 uM after 30 mins by LC-MS/MS analysis; type: ADME, microsome; conditions: read-out: CLH
# [25] = test system: MIA PaCa-2; experiment: Induction of apoptosis in human MIAPaCa2 cells assessed as caspase-3 cleavage by Western blot method; type: functional, cell-based
# How it was run: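 Lysate protein quantified against a BSA standard; 70 μg resolved by SDS-PAGE, transferred to PVDF overnight at 4 °C, 30 V; blocked 1 h in 5% nonfat milk/TBST; primary antibodies 2–4 h, HRP anti-mouse secondary 1 h; ECL detection on X-ray film.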
# [26] = test system: Mus musculus; experiment: Toxicity in CD1 nude mouse xenografted with human HCT116 cells assessed as mortality at 50 mg/kg, po qd administered on day 10 to 25 post tumor inoculation; type: organism-based; conditions: in vivo
# [27] = test system: Salmonella typhimurium; experiment: Mutagenicity in Salmonella typhimurium TA102 at 50 ug/plate in absence of liver S9 fraction by Ames test; type: toxicity; conditions: salmonella enterica subsp. enterica serovar typhimurium
# [28] = test system: MIA PaCa-2; experiment: Cell cycle arrest in human MIAPaCa2 cells assessed as accumulation at G1 phase at 1.5 uM after 24 hrs by propidium iodide staining-based flow cytometric method (reference value: 36%); type: functional
# [29] = test system: HOP-62; experiment: Growth inhibition of human HOP62 cells after 48 hrs by MTT assay; type: functional; conditions: HOP-62, 48 h; how it was run: as §1
# [30] = test system: Liver; experiment: Intrinsic clearance in human liver S9 fraction assessed per mg of protein preincubated for 5 mins followed by NADPH addition measured after 30 mins by LC-MS/MS analysis; type: ADME, tissue-based; conditions: s9, 0.5 h
# [31] = Thermodynamic equilibrium solubility of compound in SGF at pH 1.2 after 5 hrs by shake flask method; type: physicochemical; conditions: read-out: Therm_solubility
# [32] = Ratio of Cmax in Sprague-Dawley rat at 30 mg/kg, po to GI50 for human MIAPaCa2 cells
# [33] = test system: Tyrosine-protein kinase ABL1 (Homo sapiens), P00519 [Q252H]; experiment: Inhibition of partial length human ABL1 Q252H mutant expressed in mammalian expression system at 0.5 uM by KINOMEscan method relative to control; how it was run: as §2
# [34] = Tmax in BALB/c mouse at 10 mg/kg, po by LC-MS/MS analysis; type: ADME, organism-based; conditions: in vivo
# [35] = test system: Lung; experiment: Drug uptake in Sprague-Dawley rat lung at 30 mg/kg, po after 8 hrs; type: ADME, organism-based; conditions: in vivo
smiles,measurement,setting,value
CN1CC[C@H](c2c(O)cc(O)c3c(=O)cc(/C=C/c4c(Cl)cccc4Cl)oc23)[C@H](O)C1,efflux ratio at 1.5 h,[1],1.8
same,IC50,[2],0.0157 µM
same,TDI,[3],Not Active
same,Cmax,[4],4.11 µM
same,solubility thermodynamic at 5 h,[5],20.3 µg/mL
same,CLint,[6],12 µL/min/mg
same,GI50,[7],2 µM
same,Activity,[8],Non-Toxic
same,Kp at 0.5 h,[9],5.3
same,inhibition,[10],> 98%
same,GI50 at 48 h,[11],18 µM
same,Activity,[12],Non-Toxic
same,Ratio,[13],4
same,GI50,[14],7 µM
same,Activity,[15],Active
same,"fraction unbound at 5 h, 3 µM",[16],0.05
same,inhibition in vivo at 50 mg/kg,[17],40 to 52%
same,Activity,[18],Non-Toxic
same,"remaining at 24 h, 120 ug/ml",[19],100%
same,"fraction unbound at 5 h, 3 µM",[20],0.046
same,inhibition,[21],> 98%
same,inhibition,[22],> 98%
same,half-life at 3 µM,[23],6.27 h
same,microsomal CLint at 100 µM,[24],< 8.8 µL/min/mg
same,Activity,[25],Dose-dependent effect
same,Activity,[26],Non-Toxic
same,Activity,[27],Non-Toxic
same,Activity,[28],48%
same,GI50,[29],7 µM
same,CLint,[30],19 µL/min/mg
same,solubility thermodynamic at 5 h,[31],8.81 µg/mL
same,Ratio,[32],4
same,inhibition,[33],> 98%
same,Tmax,[34],0.25 to 1.71 h
same,Drug uptake,[35],Active
